Series [1] deals with T1, Potassium voltage-gated channel subfamily KQT member 1 (Cavia porcellus, UniProt O70344).
T1 sequence (O70344 whole entry): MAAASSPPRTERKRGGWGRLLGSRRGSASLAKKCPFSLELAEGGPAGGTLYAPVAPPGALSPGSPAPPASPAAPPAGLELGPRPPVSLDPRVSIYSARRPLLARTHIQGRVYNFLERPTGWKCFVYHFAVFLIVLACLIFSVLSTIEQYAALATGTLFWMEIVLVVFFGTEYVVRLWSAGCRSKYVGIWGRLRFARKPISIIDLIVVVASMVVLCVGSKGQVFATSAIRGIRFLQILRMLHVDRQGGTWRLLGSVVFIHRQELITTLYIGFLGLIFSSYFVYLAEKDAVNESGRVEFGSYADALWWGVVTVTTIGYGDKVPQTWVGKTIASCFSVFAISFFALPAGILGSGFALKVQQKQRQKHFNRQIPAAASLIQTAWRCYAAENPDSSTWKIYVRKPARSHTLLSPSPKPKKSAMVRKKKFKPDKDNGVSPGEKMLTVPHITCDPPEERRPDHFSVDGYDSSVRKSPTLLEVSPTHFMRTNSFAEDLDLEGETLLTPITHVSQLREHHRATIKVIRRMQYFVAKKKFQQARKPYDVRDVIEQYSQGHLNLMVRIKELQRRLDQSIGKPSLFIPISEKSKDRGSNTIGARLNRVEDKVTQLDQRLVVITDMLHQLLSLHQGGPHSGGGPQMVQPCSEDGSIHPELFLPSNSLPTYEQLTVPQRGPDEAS
Kind of series: Molar concentration required to inhibit 50% of the activating delayed-rectifier K+ current in isolated guinea pig ventricular myocytes. The method in brief:
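Native IKs recorded by voltage clamp in isolated guinea pig ventricular myocytes, with ionic solutions and voltage protocol designed to isolate IKs from other currents.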

A short description of series [2]: Bioavailability in rat. Type of series: ADME, organism-based. Conditions: in vivo. In short, it runs like this: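 Rats were dosed orally and screened for plasma drug levels. Compounds reaching plasma concentrations of >75 nM were then tested individually for oral bioavailability by standard methods.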
A short description of series [3]: Compound was evaluated for half life period when administered intravenously. Conditions: in vivo, iv. The format is ADME, organism-based. In short, it runs like this:
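Half-life was determined in rats after intravenous administration.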

One may read the IC50 as the concentration that inhibits the measured activity by half. Read a low IC50 as greater potency. In turn, `CCCCCCOc1ccc(C(=O)NCC2CCCC2(C)C)cc1` (single isomer, unassigned; form 2) yielded an IC50 in series [1] of 160 nM.

Usually bioavailability stands for the share of a dose that reaches the circulation, judged against a reference dose that is usually intravenous. A high value points to good availability. The term half-life denotes the time in which the quantity being followed falls by half. High values mean slow decline, low ones rapid decline. `CC1(C)CCCC1CNC(=O)c1ccc(-c2noc(CCC(F)(F)F)n2)cc1` (single isomer, unassigned; form 2) returned a bioavailability in series [2] of 23%. The same compound showed an IC50 in series [1] of 40 nM. For the same compound, the half-life in series [3] was found to be 3.2 h.

In turn, `CCCc1noc(-c2ccc(C(=O)NCC3CCCC3(C)C)cc2)n1` (single isomer, unassigned; form 2) yielded an IC50 in series [1] of 10 nM.

In series [1], `CCCCCCOc1ccc(C(=O)NCC2CCCC(C)(C)C2)cc1` (stereo unspecified) displayed a 50% inhibitory concentration (IC50) of 370 nM.

For the compound `CC1(C)CCCC1CNC(=O)c1ccc(-c2nc(CC3CC3)no2)cc1` (single isomer, unassigned; form 2), the IC50 in series [1] was 18 nM.

In the case of `CCN(CC)C(=O)COc1ccc(C(C)(C)CC(C)(C)C)cc1`, inhibition in series [1] was half-maximal at 5000 nM (IC50).

Regarding `CC1(C)CCCC1CNC(=O)c1ccc(-c2noc(CCC(F)(F)F)n2)cc1` (single isomer, unassigned; form 1), the IC50 in series [1] came out at 27 nM.

For `CCCCCCOc1ccc(C(=O)CCN2CCCCC2)cc1`, in series [1], the IC50 worked out at 4000 nM.

The compound `CC(C)(C)CCNC(=O)c1ccc(-c2nc(-c3ccccc3)no2)cc1` registered an IC50 in series [1] of 130 nM.

Turning to `Cc1noc(-c2ccc(C(=O)NCC3CCCC3(C)C)cc2)n1` (stereo in doubt; 21(B)), the IC50 in series [1] is 580 nM.

As for `CCCCc1noc(-c2ccc(C(=O)NCCC(C)(C)C)cc2)n1`, in series [1], the IC50 stood at 23 nM.

In series [1], `CCCc1noc(-c2ccc(C(=O)NCC3CCCC3(C)C)cc2)n1` (single isomer, unassigned; form 1) displayed an IC50 of 27 nM.

`CCCCc1noc(-c2ccc(C(=O)NC[C@@H]3CCCC3(C)C)cc2)n1` came in with an IC50 in series [1] of 9 nM.

In turn, `CCCCCCOc1ccc(C(=O)NC2CCC(C)(C)C2)cc1` (stereo unspecified) showed a concentration for half-maximal inhibition (IC50) in series [1] of 360 nM.

With `CCCCCCOc1ccc(C(=O)N2CCC(C(C)(C)C)C2)cc1` (stereo unspecified), in series [1], the IC50 was greater than 3000 nM.

`CC(C)(C)CCNC(=O)c1ccc(-c2ccccc2)cc1` yielded an IC50 in series [1] of 540 nM.

In series [1], `CCCCCCOc1ccc(C(=O)NCC2CCCC2(C)C)cc1` (single isomer, unassigned; form 1) had an IC50 of 710 nM.

In series [1], `CN1C(=O)[C@H](NC(=O)/C=C/c2ccc(Cl)cc2Cl)N=C(c2ccccc2)c2ccccc21` yielded an IC50 of 31 nM.

Compound `CC1(C)CCCC1CNC(=O)c1ccc(-c2nc(CC3CC3)no2)cc1` (single isomer, unassigned; form 1) registered an IC50 in series [1] of 23 nM.

Take `CC(C)(C)CCNC(=O)c1ccc(-n2ccc3ccccc32)cc1`: the half-maximal inhibitory concentration (IC50) in series [1] was 260 nM.

`Cc1noc(-c2ccc(C(=O)NCC3CCCC3(C)C)cc2)n1` (stereo in doubt; 21(A)) yielded an IC50 in series [1] of 220 nM.

`CCCCCCOc1ccc(C(=O)NCC2CCCCC2(C)C)cc1` (stereo in doubt; 13(B)) showed a 50% inhibitory concentration (IC50) in series [1] greater than 3000 nM.

As to `CCCCCCOc1ccc(C(=O)NCCC(C)(C)C)cc1`, the IC50 in series [1] came to 250 nM.

The compound `CCCCc1noc(-c2ccc(C(=O)NC[C@H]3CCCC3(C)C)cc2)n1` returned a bioavailability in series [2] of less than 1%. In addition, the IC50 in series [1] stood at 2 nM. The same compound had a half-life in series [3] of 4.2 h.

Regarding `CCCCCCOc1ccc(C(=O)NCC2CCCCC2(C)C)cc1` (stereo in doubt; 13(A)), the IC50 in series [1] is 1400 nM.

`CCCCCCOc1ccc(C(=O)NCCN(CC)CC)cc1` registered an IC50 in series [1] of 3500 nM.

`CCCCCCOc1ccc(C(=O)NC2CCCC2(C)C)cc1` (stereo unspecified) displayed a concentration for half-maximal inhibition (IC50) in series [1] greater than 30000 nM.

Values taken from ChEMBL document CHEMBL1134672, “Design and synthesis of 4-substituted benzamides as potent, selective, and orally bioavailable I(Ks) blockers” (J Med Chem, 2001).
